Data on 2 molecules can be found in paper PMC8486219 (Cancer Science, 2021).

The test system of one data set is MDA‐MB‐231‐Luc xenograft. Nature of the data set: MDA-MB-231-Luc xenograft, intraperitoneal treatment. It counts as in vivo, mouse. The settings on record: i.p. docetaxel 15 mg/kg/wk (MTD), five cycles, CD-1 nude mice, bioluminescence. In outline:
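MDA-MB-231-Luc cells (5 × 10^6 in HBSS) were injected s.c. into the right flank of female CD-1 nude mice under isoflurane. At ~100 mm3, mice received weekly i.p. vehicle, docetaxel 15 mg/kg, or test compound 50 mg/kg for five cycles. Tumor bioluminescence was monitored and expressed relative to each mouse's day-0 post-treatment value, as mean ± SEM (six mice/group).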

A further data set relates to MDA‐MB‐231 cells. Kind of data set: Real-time cell migration assay. It counts as cell-based, human. The settings on record: 2 h pretreatment, 1 µM TH1902 or 2 µM docetaxel, monitored 12 h. The method in brief: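 MDA-MB-231 cells were transfected 24 h with scrambled or SORT1 siRNA, then pretreated 2 h with or without compound. Cells (25 000/well) were seeded serum-free into xCELLigence CIM plates (8 µm pores, underside gelatin-coated 0.15%, 1 h, 37°C), with serum-free medium below. After 30 min adhesion, impedance (Cell Index) was read hourly for 12 h. Duplicate wells, two experiments; one-way ANOVA with Dunnett at 10 h.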

The subject of a further data set is MDA‐MB‐231 xenograft. Nature of the data set: MDA-MB-231 xenograft, intravenous treatment. It counts as in vivo, mouse.
The nature of data set [1]: Preliminary pharmacokinetics after i.v. bolus. The format is in vivo, mouse. Conditions: CD-1 mice, single i.v. bolus TH1902 50 mg/kg.
The next data set relates to PD‐L1‐positive TNBC. Conditions: phase 1b trial of 32 patients with PD-L1-positive TNBC; cited from earlier work.

For the molecule `CC(=O)O[C@@]12CO[C@@H]1C[C@H](O)[C@@]1(C)C(=O)[C@H](O)C3=C(C)[C@@H](OC(=O)[C@H](O)[C@@H](NC(=O)OC(C)(C)C)c4ccccc4)C[C@@](O)([C@@H](OC(=O)c4ccccc4)[C@H]21)C3(C)C` [docetaxel], in the data set on MDA‐MB‐231‐Luc xenograft, the “Start of tumor relapse” value was found to be 46 days. In addition, the “Effect on cell migration (in words)” value in the data set on MDA‐MB‐231 cells is reported as “inhibit cell migration”. Moreover, the “Tumor growth at a quarter of the MTD (in words)” value in the data set with MDA‐MB‐231 xenograft (i.v. docetaxel 3.75 mg/kg or TH1902 8.75 mg/kg, n = 6 mice/group) is on record as “unaffected”. Besides, in the data set with MDA‐MB‐231 xenograft (i.v. docetaxel 15 mg/kg/wk (MTD), three injections, n = 5 mice/group), the “Restart of tumor growth” value is 50 days. In data set [1], the “free docetaxel exposure, fold lower than TH1902-associated docetaxel in plasma” value is on record as “approximately 37 fold”. For the same molecule, in data set [1] (plasma, UPLC/MS), the “AUC of free (released) docetaxel after TH1902 dosing” value came to 15.5 µM·h and the “Cmax of free (released) docetaxel after TH1902 dosing” value is 7 µM.
Regarding “Pembrolizumab: monoclonal anti‐PD‐1 antibody”, the response rate in the data set on PD‐L1‐positive TNBC is 18.5%.
